Test: Toxicity liver stage against HepG2, at 10uM
Assay type: cell-based
Design: test concentration 10 uM, cell line HepG2-A16-CD81EGFP
Conditions: human, HepG2-A16-CD81EGFP cells; read-out: INHIBITION
Outline: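 Uninfected HepG2-A16-CD81EGFP cells, 3 × 10^3 per well, 1536-well, plated on prespotted compound at 10 μM final, parasite-free screening media added to match infected plates; puromycin 10 μM positive, DMSO 0.5% negative; run in parallel with 48 h PbLuc assay at 37 °C, 5% CO2; viability by CellTiter-Glo luminescence, normalized to controls.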

Row | Structure (SMILES) | cytotoxicity at 10 µM [%]
1 | O=c1c(Cc2ccccc2)c(O)ccn1Cc1ccco1 | 5.01
2 | O=C(CSC1CCCC1)N1CCN(C(=O)C2CC2c2cccs2)CC1 (configuration not stated) | 4.48
3 | COc1ccc(CC(=O)Nc2c(C)nc(N3CCOCC3)nc2C)cc1 | 5.39
4 | CCSc1ccccc1C(=O)N1CCC(S(=O)(=O)c2nncn2C)CC1 | 0.595
5 | CC(C)Nc1nc2c(c(NC3CC3)n1)CCN(C(=O)C1CCOC1)CC2 (configuration not stated) | -145
6 | Cc1occc1C(=O)N1CCCn2cnc(CN3CCCC3=O)c2C1 | 4.24
7 | CCN(CC)CCN1CCO[C@H]2[C@@H](OCc3ccccn3)CC[C@@H]21 | -7.66
8 | Cc1ccc(CN2CCOC3(CCCN(C(=O)c4ccco4)C3)C2)o1 (configuration not stated) | -3.27
9 | CCN(c1ccc(C(=O)NCCN2CCOCC2)cc1)S(=O)(=O)CC | 6.89
10 | COCCN1C[C@@H]2CN(C(=O)[C@H]3CCCO3)C[C@@H]2C1=O | 5.82
11 | CCc1ccccc1NC(=O)CCc1cnn(C)c1 | 8.66
12 | CCN(CC)C(=O)c1nnsc1-c1ccc(Cl)cc1 | 2.74
13 | CCN(Cc1cscn1)CC1(C)Cc2c(N)nc(N)nc2O1 (configuration not stated) | 3.35
14 | Fc1ccc(F)c(CN2CCC(c3cnccn3)CC2)c1 | -1.61
15 | CN1CCC2(Cc3ccccc3CN(C(=O)Cc3cccc(Cl)c3)C2)C1 (configuration not stated) | 6.91
16 | COC(=O)c1ccc(C)c(N2CCNC2=O)c1 | 9.81
17 | CCc1nc(CS(=O)(=O)Cc2noc(C3CC3)n2)cs1 | -7.38
18 | Cc1ccc(C2CSCCN2CCS(C)(=O)=O)cc1 (configuration not stated) | -8.3
19 | Cc1cn2c(n1)CCC(NC(=O)c1ccc(OCC3CC3)nc1)C2 (configuration not stated) | -9.47
20 | O=C(CNc1nc(C(F)(F)F)cs1)N1CCc2sccc2C1 | 15.1
21 | Oc1cccc(CNCCC2CCCO2)c1 (configuration not stated) | 4.08
22 | Cc1csc(N2CCN(Cc3ccccn3)CC2)n1 | 6.14
23 | O=C(C1CCOC1)N1CCN(CC(F)(F)F)c2ccccc21 (configuration not stated) | -5.74

Row | Structure (SMILES) | cytotoxicity at 10 µM [%]
24 | Cc1nn2cccnc2c1C(=O)NCc1ccccc1OC1CCC1 | -46.4
25 | COc1ccc(N2CCC(NS(=O)(=O)N(C)C(C)C)CC2)cc1 | 6.62
26 | COCCN(C)C(=O)NCCc1coc(-c2ccc(C)cc2)n1 | 8.13
27 | FC(F)(F)Oc1ccc(CN2CCCC(n3cncn3)C2)cc1 (configuration not stated) | -14.4
28 | CC(=O)c1cccc(OC(C)C(=O)Nc2cnn(CCN(C)C)c2)c1 (configuration not stated) | 3.45
29 | Cc1ccc(C(NC(=O)CN2CCc3cncnc3C2)C2CC2)cc1 (configuration not stated) | 9.31
30 | CCc1nc(CNC2CCN(c3ccc(OC)cc3)CC2)cs1 | -12.8
31 | Cc1cc(C)c(CNC(=O)N2CCNC(=O)C2)c(=O)[nH]1 | -0.535
32 | Cc1nc(-c2ccc(NCCc3ccc(O)cc3)nc2)[nH]c(=O)c1C | 20.5
33 | COc1ccccc1N1CCC(CNC(=O)CN2CSCC2=O)C1 (configuration not stated) | -1.33
34 | Cc1ccoc1CNC(C)c1nnc2n1CCCC2 (configuration not stated) | -12.6
35 | Cc1cnc(CNC2CCc3nc(C(C)C)nn3C2)cn1 (configuration not stated) | 4.93
36 | CCN(CC(=O)N(C)C)C(=O)c1cc(-c2cccc(Cl)c2)no1 | 6.17
37 | CC(C)c1noc(CN(CCC2CCCCC2)CC(N)=O)n1 | 2.94
38 | CC(=O)N1CCC(CCNC(C)c2cc(F)cc(F)c2)CC1 (configuration not stated) | -0.988
39 | Cc1nc2cc(C(=O)N(CCC#N)CCC#N)ccc2n1C | -3.91
40 | CCN(C)S(=O)(=O)NCC1(c2cccc(Br)c2)CC1 | 10.7
41 | N#CCCN1CCC(=Cc2ccccc2)CC1 | -2.75
42 | CCc1nonc1NC(=O)C(C)Oc1ccccc1F (configuration not stated) | 12
43 | C=C(C)CN1CCC(c2n[nH]c(C3CC3)n2)CC1 | -1.92
44 | Cc1nc(NC(=O)C2CCCN(C(N)=O)C2)sc1-c1ccccc1 (configuration not stated) | 9.31
45 | CCc1cnc(N2CCN(Cc3ccncc3)CC2)s1 | 40.8
46 | CC(C)(C)[S+]([O-])CCNC(=O)c1cccc2ncccc12 (configuration not stated) | -45.1

Row | Structure (SMILES) | cytotoxicity at 10 µM [%]
47 | COc1cccc(CC2CCCN2CCCC#N)c1 (configuration not stated) | -43.7
48 | CN(CC1CCN(CCO)CC1)CC(O)c1ccc(F)cc1 (configuration not stated) | -52.8
49 | O=C(NCC1CCOC1)N1CCN(c2ncccn2)CC1 (configuration not stated) | -39.8
50 | Cc1ccc2[nH]c(CN3CC[C@@H](N4CCN(C)CC4)[C@H](O)C3)c(C)c2c1 | -7.34
51 | COc1ccc(Cc2ncc3c(n2)CN(C(=O)C(C)(C)C)C3)cc1 | -1.1
52 | COc1cc2c(cc1-c1nc3c(cnn3C(C)C3CC3)[nH]1)OCO2 (configuration not stated) | 4.82
53 | CC(C)CC(C)NC1CCN(c2cccc(-c3cscn3)c2)CC1 (configuration not stated) | -56.8
54 | CN1C[C@@H](n2cnc(-c3ccccc3)c2-c2ccccn2)C[C@H]1C(=O)O | 0.322
55 | CS(=O)(=O)CC1CCCN(c2ncnc3c2Cc2ccccc2OC3)C1 (configuration not stated) | -7.41
56 | CSCC[C@@H](CO)Nc1nc(-c2ccccn2)nc2c1c(C)nn2C | 2.7
57 | O=C(NCc1cccc(F)c1F)c1cc(CN2CCCC(O)C2)on1 (configuration not stated) | -45.9
58 | CN(C)C(=O)c1ccc(-c2cccc3c2CCNC3)cc1 | -2.31
59 | CC(C)C1CN(c2cccc(C#N)n2)CCCN1CC1CC1 (configuration not stated) | -6.55
60 | Cc1cc(-c2nn(C)c(Cl)c2CN2CC[C@@](O)(C3CCC3)[C@H](C)C2)no1 | -7.23
61 | O=C(N1CCCC1)N1CCC(Nc2ccncn2)CC1 | -42.1
62 | O=C1CC[C@H]2CN(c3ncc(F)cn3)CC[C@H]2N1CCc1ccccc1 | 9.61
63 | CCN(CC)C(CNCc1cc(F)cc(F)c1)c1ccco1 (configuration not stated) | 5.44
64 | Cc1nccn1CCCN1CCCC(c2nccn2C)C1 (configuration not stated) | -10.3
65 | CCN1CC(CN(C)Cc2nc(-c3ccc(C)o3)oc2C)CC1=O (configuration not stated) | 5.88
66 | O=C(C1CCOC1)N1CCC(OCc2ccccc2)CC1 (configuration not stated) | 3.15
67 | Cc1ccc(OC2(C(=O)O)CCN(C(=O)c3cccc(F)c3)CC2)cn1 | 2.91
68 | CN(Cc1ccncn1)C(=O)CCc1[nH]nc2c1CCCC2 | 3.11
69 | Cc1ccc(OC2(C(=O)O)CCN(C/C=C/c3ccco3)CC2)cn1 | -1.64

Row | Structure (SMILES) | cytotoxicity at 10 µM [%]
70 | CCNC(=O)[C@@H]1C[C@@H](n2cc(CN(CC)CC)nn2)CN1 | 0.334
71 | CN(C)C1CCCN(C(=O)CCc2csc(N)n2)CC1 (configuration not stated) | 1.48
72 | Fc1ccc2[nH]c(C3CCCN3CCCn3cccn3)nc2c1 (configuration not stated) | 0.154
73 | COCCN1CCCC(O)(CN2CCN(c3cc(C)ccn3)CC2)C1=O (configuration not stated) | 0.622
74 | CCCOc1ccc(C(=O)N2C[C@@H](CN3CCCC3)[C@@H](CO)C2)cc1Cl | -5.84
75 | COC(=O)CCCC(=O)N1CCCCC1c1ccc(F)cc1 (configuration not stated) | -42.7
76 | Cc1cc(CN(C)c2nc(-c3ccccn3)nc3c2CCNCC3)n[nH]1 | -5.48
77 | CN(c1ncccc1CNC(=O)c1csnn1)C1CCCCC1 | -9.31
78 | CCN(CC1CCOCC1)C(=O)Cn1ccccc1=O | -19.9
79 | CC(=O)N1CCCCC1c1cc(CO)[nH]n1 (configuration not stated) | -0.671
80 | CCOc1cc(C)nc(N2CCN(C(=O)c3ccncc3)CC2)n1 | 3.12
81 | CCOc1cc(C)nc(N2CCN(C(=O)c3csnn3)CC2)n1 | 2.85
82 | Cc1cc(C(=O)N2CCCC(c3cc(C(F)(F)F)[nH]n3)C2)on1 (configuration not stated) | 10.5
83 | Cn1cc(-c2nc(CN3CCc4c(ncn4C)C3)cs2)cn1 | -6.54
84 | CCc1ocnc1C(=O)N1CCCC1c1noc(C2CC2)n1 (configuration not stated) | -4.45
85 | COCC(=O)NC(C)Cc1ccc(Br)cc1 (configuration not stated) | -1.01
86 | Clc1snnc1CN1CCCCC1Cn1cccn1 (configuration not stated) | -14.8
87 | Cc1nc(C)n(CC2CCCN2CCCOc2ccc(C#N)cc2)n1 (configuration not stated) | -8.33
88 | CCc1ccc(C(=O)N2CCC(Nc3ccc(C)nn3)CC2)o1 | -11
89 | O=C(c1cnn(-c2ccccc2)n1)N1CCCC(n2cccn2)C1 (configuration not stated) | 1.13
90 | CCC1CCCN(C(=O)NCc2cccnc2-n2cccn2)C1 (configuration not stated) | -0.734
91 | COc1c(C2CCCN2Cc2noc(C(C)C)n2)c(C)nn1C (configuration not stated) | -8.93
92 | CCc1nc(CN2CCCC2c2c(C)nn(C)c2OC)no1 (configuration not stated) | -6.07

Row | Structure (SMILES) | cytotoxicity at 10 µM [%]
93 | CC(C)(C)c1cnc(CN2CCC[C@H]2CO)o1 | -14.8
94 | Cc1ccc2oc(C(=O)N3CCCC(c4noc(C)n4)C3)cc2n1 (configuration not stated) | -3.56
95 | COc1c(CNC(c2nccn2C)C(C)C)c(C)nn1C (configuration not stated) | -7.46
96 | Cc1nc(C)n(CC2CCCCN2CC(=O)Nc2ccncc2)n1 (configuration not stated) | -0.344
97 | c1ccc(-c2nc(CN3CCc4c(ncn4C4CC4)C3)cs2)cc1 | -8.65
98 | COc1ccc(CN2CCCCC2c2n[nH]cc2-c2cc(C)no2)cc1 (configuration not stated) | 20.8
99 | CCn1c(CN2CCC(O)(c3ccc4c(c3)OCO4)CC2)cnc1SC | 6.96
100 | Cc1c(C2CCCN(C(=O)Cc3ccccn3)C2)n2c(nc1=O)CCC2 (configuration not stated) | 8.39
101 | CO[C@H]1CN(Cc2cccc(C#N)c2)[C@@H]2COC[C@H]12 | -5.77
102 | CC(C)c1noc(CN2CCC(C3CCCCCN3S(C)(=O)=O)CC2)n1 (configuration not stated) | -2.71
103 | CN(C)Cc1nc2c(o1)CN(S(=O)(=O)c1cccs1)C2 | -112
104 | O=C1[C@H]2CN(CC3CC3)C[C@H]2CN1c1ccsc1 | 2.88
105 | CC(C)Nc1nc2c(cc1C(=O)NCC1CC1)CCN(C)CC2 | -5.72
106 | Cc1nc(CN2C[C@@H]3CN(C(=O)Cc4ccccn4)C[C@@H]3C2)cs1 | -106
107 | Cc1ccc(CN2CCC3(CC2)CCN(C(=O)c2cccnc2)C3)o1 | -93.3
108 | Cc1ccc(N2CC[C@H]3C[C@@H](C(=O)N4CCOCC4)O[C@H]3C2)nn1 | 4.94
109 | CC1c2ncc(COc3cccnc3)n2CCN1Cc1cnn(C)c1 (configuration not stated) | -112
110 | O=c1[nH]c2cn(-c3cccc(Cl)c3)c(=O)n2n1Cc1cccc(F)c1 | 11
111 | Cc1ccccc1SCC(=O)NC1CCC(n2cnnc2)CC1 (configuration not stated) | -48
112 | C=c1ccoc1=C1NN=C(CNCCn2cccn2)O1 | -5.02

From ChEMBL document CHEMBL4513216, “Probing the Open Global Health Chemical Diversity Library for Multistage-Active Starting Points for Next-Generation Antimalarials” (ACS Infect Dis, 2020)
